TRPC4 act = TRPC4 (mouse) channel activation | Q9QUQ5 | actives 0.49% (n = 310,000) | HEK293 TRPC4beta/mu-opioid, Fluo4 calcium fluorescence; stronger effect = higher value | AID 2237 | B-score at 10 µM;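 active = B-score above 5 SD of library B-scores, and initial fluorescence ratio not above library mean plus 5 SD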;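 note: positive B-score marks a calcium rise read as TRPC4 activation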
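Assay system: HEK293 stable line with TRPC4beta plus mu-opioid receptor; schedule: 45 min room-temperature Fluo4 loading, 110 s read; technique: kinetic Fluo4 calcium fluorescence; evaluation: integrated baseline-normalised fluorescence ratio, converted to per-well B score; controls: buffer (low) and maximal DAMGO (high)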
TRPC6 inh = blocks the mouse TRPC6 cation channel | B-score at 10 µM | actives 1.1% (n = 310,000) | AID 2553 | Q61143 | HEK293-TRPC6, membrane potential dye, ACh-evoked depolarization; stronger effect = lower value;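 active = B-score under library mean minus 3 SD, initial fluorescence not abnormally high, positive integrated signal ratio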;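 note: B-score derived from integrated fluorescence ratio over the kinetic read; more negative B-score means stronger inhibition of depolarization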
TRPC4 potent = allosteric potentiators of mouse TRPC4 channel | B-score at 10 µM | Q9QUQ5 | actives 0.42% (n = 310,000) | HEK293 TRPC4beta/mu-opioid, DAMGO EC20, Fluo-4 Ca2+ flux; stronger effect = higher value;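 active = B-score of calcium response area above 5 SD of library B-scores, with initial fluorescence ratio within 5 SD of library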;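 note: B-score of integrated fluorescence ratio over time as area under calcium response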
TRPC6 activator = activators of mouse TRPC6 channel; B-score at 10 µM; HEK293-TRPC6 membrane potential dye fluorescence; stronger effect = higher value; Q61143; AID 2550; actives 0.13% (n = 310,000);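 active = B-score of the integrated fluorescence ratio above library mean plus 3 SD, and starting fluorescence ratio within library mean plus 5 SD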;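 note: higher score means more depolarization so channel activation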
TRPC4 block = blocks the mouse TRPC4 cation channel. Q9QUQ5. B-score at 10 µM. HEK293 TRPC4beta/mu-opioid, DAMGO-evoked Fluo4 calcium flux; stronger effect = lower value. actives 0.39% (n = 300,000). AID 2247;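 active = B-score over 3 SD under the library average, no early fluorescence shift, positive overall ratio signal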
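Assay system – HEK293 line stably carrying TRPC4beta and mu-opioid receptor · Doses – single dose · Detection – Fluo4 calcium-dye fluorescence, kinetic read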
* = called active by the depositor; i = inactive. Shown are actives, neighbours in structure and some others; about 2.3% of the full set was active somewhere.

SMILES	TRPC4 act	TRPC6 inh	TRPC4 potent	TRPC6 activator	TRPC4 block
Cc1cc(/C=C2/C(=N)N3C(=NC2=O)SN=C3S(C)(=O)=O)c(C)n1-c1ccccc1F	i	i	i	i	-6*
C=C(C)C(=O)Nc1cccc(C2=NOC3(C2)C[C@H](C(N)=O)N(C(=O)c2ccccc2C(=O)c2ccccc2)C3)c1 (stereo not given in full)	i	i	i	i	i
COc1cccc(-c2c(C(=O)N/N=C/c3sccc3C)nnn2-c2nonc2N)c1	i	i	i	i	i
COc1ccc2nc(C)cc(SCC(=O)NNC(=O)COc3ccc(C)cc3)c2c1	i	i	i	i	i
O=C(COc1cccc(Cl)c1)NNC(=S)Nc1ccccc1	i	i	i	i	i
Fc1ccc(-c2cc(C(F)(F)C(F)F)[nH]n2)cc1	71*	i	i	i	i
CCC(C)NC(C(=O)Nc1ccc(Cl)c([N+](=O)[O-])c1)c1ccccc1 (stereo not given)	i	i	i	i	-7*
COCCNc1oc(/C=C/c2ccccc2)nc1C#N	i	i	i	i	i
Cc1cccc(C)c1OCCNC(=O)C(=O)NCc1ccco1	i	i	i	i	i
Cc1oc2cc3oc(=O)c(CCC(=O)NCCN4CCOCC4)c(C)c3cc2c1C	i	i	i	i	i
C#CCNC(=O)C1=C[C@H](C2CCCCC2)C[C@H](OCc2ccc(CO)cc2)O1	57*	i	i	i	i
CC1CCc2c(sc3ncnc(SCC(=O)Nc4ccc(C(=O)O)cc4)c23)C1 (stereo not given)	i	i	i	i	-6*
CCNC(=O)N1c2ccc(OCC)cc2C(C)=CC1(C)C	i	i	i	i	-7*
COc1cccc(C2/C(=C(/O)c3ccc4c(c3)OCO4)C(=O)C(=O)N2CCN2CCOCC2)c1 (stereo not given)	i	i	i	i	i
C=CCNc1nc(N2CCCC2)nc2ccccc12	i	i	i	i	-7*
CCCCCn1c(=O)[nH]c2cc(C(=O)NCCN(CC)CC)ccc2c1=O	i	i	14*	i	i
COc1ccc(S(=O)(=O)N2CCCCC2)cc1NC(=O)c1ccc([N+](=O)[O-])o1	i	i	i	i	i
CC(C)C(=O)Nc1ccc(C(=O)Nc2nnc(C(C)(C)C)s2)cc1	i	i	i	i	-6*
COC(=O)CSc1[nH]c2ccc(F)cc2c1[N+](=O)[O-]	i	i	i	i	i
Cc1[nH]c2ccccc2c1N=Nc1ccccc1F	i	i	i	i	-6*
CCOC(=O)C1(Cc2cccc(OC)c2)CCN(Cc2cccc(O)c2)CC1	i	i	i	i	-8*
Cc1ccc(OCC(=O)NNC(=S)NC(=O)c2ccc(Br)o2)c(C)c1	69*	i	20*	i	-6*
COc1ccc(C)cc1Nc1nc(N)c2cc(OC)c(OC)cc2n1	i	i	i	i	i
O=C(NC1CCN(Cc2ccccc2)CC1)c1cccc(S(=O)(=O)Nc2cc(C(F)(F)F)ccc2Cl)c1	i	i	21*	i	i
COc1cc(C(=O)Nc2cc(C(F)(F)F)ccc2N2CCOCC2)ccc1OCC(=O)N1CCOCC1	i	i	i	i	i
O=C(Cn1nnc(-c2cccs2)n1)NCCc1ccccc1	i	i	i	i	i
Cn1c(=O)n(C)c2cc([N+](=O)[O-])c(N3CCN(S(=O)(=O)c4ccc5ccccc5c4)CC3)cc21	i	i	i	i	i
CCOc1cccc2cc(C(=O)NCCC3=CCCCC3)c(=O)oc12	i	i	i	i	i
CCc1ccc(S(=O)(=O)/N=C2\C=C(Nc3cccc(C(=O)O)c3)C(=O)c3ccccc32)cc1	i	i	i	i	-8*
O=C(NNC(=S)NC(=O)c1ccccc1Cl)c1cccc([N+](=O)[O-])c1	106*	i	i	i	i

Screening results deposited in PubChem by Johns Hopkins Ion Channel Center.
